Measurements: EPA's CvTdb concentration-time database

Tests used:
human [1] = test: concentration in blood after dosing
How it was run: (§1)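 A PubMed search, classifier screening and manual review identified published in vivo toxicokinetic studies, which together with two structured collections supplied concentration-versus-time and amount-versus-time points. Points were mostly digitised from plot screenshots with WebPlotDigitizer, otherwise copied from tables. Dose, route, subject details and medium were hand-curated from each paper, and sampling and analytical methods are those of the sources, often unreported.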

rabbit = test: concentration in blood after dosing; conditions: dosed: hexachlorocyclohexane, 25 mg/kg, oral, female
How it was run: as §1

human [2] = test: concentration in expired air after dosing; conditions: dosed: methyl tert-butyl ether, 15 mg, oral, male
How it was run: as §1

human [3] = test: concentration in blood after dosing; negative times count back from the end of exposure; conditions: inhalation
How it was run: as §1

rat = test: concentration in blood after dosing; conditions: dosed: methylene chloride, male
frog = test: concentration in embryo medium after dosing; conditions: dosed: musk moskene, 400 ug/L embryo medium, dermal, duration: 10 days, xenopus laevis
How it was run: as §1

human [4] = test: concentration in urine after dosing; conditions: dosed: benzene, 30 mg/m^3, inhalation, duration: 4 hr, male
How it was run: as §1

human [5] = test: concentration in urine after dosing; conditions: dosed: benzene, 30 mg/m^3, inhalation, duration: 4 hr, male; remark: listed apart in the source
How it was run: as §1

human [6] = test: concentration in urine after dosing; negative times count back from the end of exposure; conditions: dosed: benzene, 30 mg/m^3, inhalation, duration: 4 hr, male
How it was run: as §1

CCOC(C)(C)C [ethyl tert-butyl ether]
concentration in blood [µM], human [1], dosed: ethyl tert-butyl ether, inhalation, duration: 4 hr
Conditions | 2.045 h | 4.023 h | 4.057 h | 6.068 h | 7.977 h | 9.972 h | 11.98 h | 23.9 h | 61 s | 184 s
4.5 ppm | 0.371 | 0.117 | – | – | – | – | – | – | 1.32 | –
40.6 ppm | 3.35 | – | 1.94 | 1.75 | 0.941 | 1.1 | 0.762 | 0.171 | – | 12

ClC1C(Cl)C(Cl)C(Cl)C(Cl)C1Cl (configuration not stated) [hexachlorocyclohexane]
rabbit
Conditions | concentration in blood [ng/mL]
168 h | 9220
336 h | 12300
504 h | 18400
672 h | 24600
840 h | 33800
1008 h | 39900
1176 h | 46100
1344 h | 52200
1512 h | 58400
1680 h | 64500
1848 h | 70700
2016 h | 86000

COC(C)(C)C [methyl tert-butyl ether]
dosed: methyl tert-butyl ether
Conditions | concentration in blood [µM]
human [1], 0.01 h, 38.7 ppm, inhalation, duration: 4 hr | 6.65
human [1], 2 h, 4.5 ppm, inhalation, duration: 4 hr | 0.643
human [1], 2.004 h, 38.7 ppm, inhalation, duration: 4 hr | 2.1
human [1], 3.94 h, 4.5 ppm, inhalation, duration: 4 hr | 0.354
human [1], 3.996 h, 38.7 ppm, inhalation, duration: 4 hr | 1.02
human [1], 6.01 h, 4.5 ppm, inhalation, duration: 4 hr | 0.174
human [1], 6.012 h, 38.7 ppm, inhalation, duration: 4 hr | 0.606
human [1], 7.951 h, 4.5 ppm, inhalation, duration: 4 hr | 0.084
human [1], 8.029 h, 38.7 ppm, inhalation, duration: 4 hr | 0.395
human [1], 10.04 h, 38.7 ppm, inhalation, duration: 4 hr | 0.328
human [1], 12.06 h, 38.7 ppm, inhalation, duration: 4 hr | 0.253
human [1], 22 s, 4.5 ppm, inhalation, duration: 4 hr | 1.93
human [3], 0.2914 h, 25 ppm, duration: 4 hr, male | 7.86
human [3], 0.5342 h, 25 ppm, duration: 4 hr, male | 6.55
human [3], 0.9123 h, 25 ppm, duration: 4 hr, male | 5.51
human [3], 2.155 h, 25 ppm, duration: 4 hr, male | 3.31
human [3], 6.883 h, 25 ppm, duration: 4 hr, male | 0.651
human [3], 20.1 h, 25 ppm, duration: 4 hr, male | 0.04

human [1], dosed: methyl tert-butyl ether, oral
Conditions | concentration in blood [µM]
0.9725 h, 5 mg | 0.0994
1.015 h, 15 mg | 0.685
1.991 h, 5 mg | 0.0411
2.004 h, 15 mg | 0.276
2.918 h, 15 mg | 0.108
2.982 h, 5 mg | 0.0272
3.947 h, 5 mg | 0.0187
4.008 h, 15 mg | 0.082
5.952 h, 5 mg | 0.0131
5.987 h, 15 mg | 0.0471
7.932 h, 5 mg | 0.0117
7.966 h, 15 mg | 0.0264
9.937 h, 5 mg | 0.0101
9.945 h, 15 mg | 0.0233
12 h, 15 mg | 0.013
12.02 h, 5 mg | 0.00899

human [2]
Conditions | concentration in expired air [µM]
0.1656 h | 0.077
0.3208 h | 0.077
0.5071 h | 0.05141
0.6649 h | 0.03325
0.8305 h | 0.02815
0.9935 h | 0.02117
1.508 h | 0.01295
1.995 h | 0.009141
2.999 h | 0.00625
3.99 h | 0.002876
4.996 h | 0.002574
5.99 h | 0.00141

human [3], dosed: methyl tert-butyl ether, 25 ppm, duration: 4 hr, male, during exposure
Conditions | concentration in blood [µM]
-4 h | 0.117
-3.335 h | 6.64
-2.225 h | 7.88
-1.277 h | 9.78
-0.1674 h | 10.6

ClCCl [methylene chloride]
Conditions | concentration in blood [ng/mL]
human [3], 1.928 h, dosed: methylene chloride, 350 ppm, duration: 6 hr | 899
human [3], 2.051 h, dosed: methylene chloride, 100 ppm, duration: 6 hr | 155
human [3], 5.959 h, dosed: methylene chloride, 100 ppm, duration: 6 hr | 62.4
human [3], 6.02 h, dosed: methylene chloride, 350 ppm, duration: 6 hr | 342
human [3], 16.03 h, dosed: methylene chloride, 100 ppm, duration: 6 hr | 12
human [3], 16.07 h, dosed: methylene chloride, 350 ppm, duration: 6 hr | 77.4
human [3], 23.99 h, dosed: methylene chloride, 350 ppm, duration: 6 hr | 36
human [3], 276 s, dosed: methylene chloride, 350 ppm, duration: 6 hr | 5760
rat, 0.1027 h, 125 mg/kg, oral, Wistar | 114000
rat, 0.1096 h, 125 mg/kg, oral, Wistar | 35700
rat, 0.1406 h, 125 mg/kg, oral, Wistar | 101000
rat, 0.1438 h, 125 mg/kg, oral, Wistar | 37300
rat, 0.1715 h, 125 mg/kg, oral, Wistar | 96200
rat, 0.1781 h, 125 mg/kg, oral, Wistar | 38700
rat, 0.2228 h, 125 mg/kg, oral, Wistar | 93900
rat, 0.2329 h, 125 mg/kg, oral, Wistar | 39900
rat, 0.2708 h, 125 mg/kg, oral, Wistar | 88100
rat, 0.2808 h, 125 mg/kg, oral, Wistar | 41000
rat, 0.3223 h, 125 mg/kg, oral, Wistar | 79600
rat, 0.3356 h, 125 mg/kg, oral, Wistar | 39800
rat, 0.3704 h, 125 mg/kg, oral, Wistar | 71100
rat, 0.3836 h, 125 mg/kg, oral, Wistar | 38300
rat, 0.4252 h, 125 mg/kg, oral, Wistar | 65400
rat, 0.4315 h, 125 mg/kg, oral, Wistar | 34600
rat, 0.5041 h, 125 mg/kg, oral, Wistar | 57100
rat, 0.5205 h, 125 mg/kg, oral, Wistar | 36100
rat, 0.7539 h, 125 mg/kg, oral, Wistar | 41600
rat, 0.7671 h, 125 mg/kg, oral, Wistar | 27600
rat, 1.007 h, 125 mg/kg, oral, Wistar | 31400
rat, 1.014 h, 125 mg/kg, oral, Wistar | 24000
rat, 1.5 h, 125 mg/kg, oral, Wistar | 16900
rat, 1.514 h, 125 mg/kg, oral, Wistar | 14900
rat, 2.002 h, 125 mg/kg, oral, Wistar | 8750
rat, 2.014 h, 125 mg/kg, oral, Wistar | 9350
rat, 2.498 h, 125 mg/kg, oral, Wistar | 3470
rat, 2.514 h, 125 mg/kg, oral, Wistar | 11300
rat, 3.014 h, 125 mg/kg, oral, Wistar | 9840
rat, 3.507 h, 125 mg/kg, oral, Wistar | 6900
rat, 4.007 h, 125 mg/kg, oral, Wistar | 5980
rat, 4.507 h, 125 mg/kg, oral, Wistar | 4860
rat, 5 h, 125 mg/kg, oral, Wistar | 1820
rat, 129 s, 125 mg/kg, oral, Wistar | 59800
rat, 173 s, 125 mg/kg, oral, Wistar | 15700
rat, 247 s, 125 mg/kg, oral, Wistar | 29800
rat, 248 s, 125 mg/kg, oral, Wistar | 101000

Conditions | concentration in blood [ng/mL]
human [3], -2.858 h, dosed: methylene chloride, 350 ppm, duration: 6 hr, during exposure | 5830
human [3], -2.95 h, dosed: methylene chloride, 100 ppm, duration: 6 hr, during exposure | 1090
human [3], -58 s, dosed: methylene chloride, 100 ppm, duration: 6 hr, during exposure | 1020
rat, 0.5086 h, 100000 ppm, dermal, duration: 4 hr, Fischer-344 | 57300
rat, 0.5196 h, 60000 ppm, dermal, duration: 4 hr, Fischer-344 | 29800
rat, 0.5257 h, 30000 ppm, dermal, duration: 4 hr, Fischer-344 | 11300
rat, 1.007 h, 100000 ppm, dermal, duration: 4 hr, Fischer-344 | 67300
rat, 1.008 h, 60000 ppm, dermal, duration: 4 hr, Fischer-344 | 45900
rat, 1.013 h, 30000 ppm, dermal, duration: 4 hr, Fischer-344 | 21100
rat, 1.988 h, 100000 ppm, dermal, duration: 4 hr, Fischer-344 | 79800
rat, 1.99 h, 60000 ppm, dermal, duration: 4 hr, Fischer-344 | 43400
rat, 1.996 h, 30000 ppm, dermal, duration: 4 hr, Fischer-344 | 30000
rat, 2.977 h, 100000 ppm, dermal, duration: 4 hr, Fischer-344 | 97700
rat, 2.987 h, 60000 ppm, dermal, duration: 4 hr, Fischer-344 | 44700
rat, 2.989 h, 30000 ppm, dermal, duration: 4 hr, Fischer-344 | 29800
rat, 3.973 h, 100000 ppm, dermal, duration: 4 hr, Fischer-344 | 98100
rat, 3.974 h, 60000 ppm, dermal, duration: 4 hr, Fischer-344 | 52200
rat, 3.978 h, 30000 ppm, dermal, duration: 4 hr, Fischer-344 | 23600

Cc1c([N+](=O)[O-])cc2c(c1[N+](=O)[O-])C(C)(C)CC2(C)C [musk moskene]
frog
Conditions | concentration in embryo medium [ng/mL]
0.1638 h | 353
0.2136 h | 293
0.2621 h | 670
95.89 h | 46.5
168.63 h | 226
240 h | 175
240.21 h | 290
240.24 h | 222

Oc1ccccc1 [phenol]
Conditions | concentration in urine [µM]
human [4], 0 h | 72.9
human [4], 2 h | 113
human [4], 4 h | 226
human [4], 6 h | 207
human [4], 8 h | 143
human [4], 10 h | 180
human [4], 12.06 h | 144
human [4], 14 h | 87.1
human [4], 20.36 h | 70.2
human [4], 24.06 h | 112
human [4], 27.03 h | 80.5
human [4], 32 h | 82.7
human [4], 38.06 h | 73.4
human [4], 42.55 h | 45.5
human [4], 47.58 h | 65.6
human [4], 52.48 h | 50.5
human [5], 0 h | 61.4
human [5], 2 h | 82.2
human [5], 4 h | 186
human [5], 5.939 h | 193
human [5], 8 h | 143
human [5], 10 h | 129
human [5], 12.06 h | 109
human [5], 14.36 h | 102
human [5], 15.52 h | 80.2
human [5], 23.33 h | 176
human [5], 26.24 h | 68.4
human [5], 37.03 h | 45.6
human [5], 38.55 h | 45
human [5], 46.55 h | 87.7
human [5], 47.52 h | 141
human [5], 52 h | 95.1
human [6], 0 h | 314
human [6], 1.939 h | 244
human [6], 4 h | 187
human [6], 6.061 h | 200
human [6], 8 h | 99.3
human [6], 10.06 h | 114
human [6], 18 h | 121
human [6], 24.55 h | 51
human [6], 30 h | 39.3
human [6], 34.12 h | 38
human [6], 42.3 h | 38.5
human [6], 50.48 h | 52.2

human [6], during exposure
Conditions | concentration in urine [µM]
-4 h | 23.7
-2.061 h | 124

CC(C)(C)O [tert-butanol]
human [3], dosed: methyl tert-butyl ether, 25 ppm, duration: 4 hr, male
Conditions | concentration in blood [µM]
0.1966 h | 14.8
0.4673 h | 15.1
0.8191 h | 15.4
2.091 h | 14.8
6.879 h | 11.6
20.02 h | 4.27

human [3], dosed: methyl tert-butyl ether, 25 ppm, duration: 4 hr, male, during exposure
Conditions | concentration in blood [µM]
-3.999 h | 0.0102
-3.435 h | 3.36
-2.296 h | 6.17
-1.076 h | 10.4
-0.2367 h | 13.1
